Assay results published in publication PMC8179660 (Chemical Science, 2021).

Target: T1, p300 (Homo sapiens, UniProt Q09472)
T1 sequence (Q09472 1284-1673 limits assumed): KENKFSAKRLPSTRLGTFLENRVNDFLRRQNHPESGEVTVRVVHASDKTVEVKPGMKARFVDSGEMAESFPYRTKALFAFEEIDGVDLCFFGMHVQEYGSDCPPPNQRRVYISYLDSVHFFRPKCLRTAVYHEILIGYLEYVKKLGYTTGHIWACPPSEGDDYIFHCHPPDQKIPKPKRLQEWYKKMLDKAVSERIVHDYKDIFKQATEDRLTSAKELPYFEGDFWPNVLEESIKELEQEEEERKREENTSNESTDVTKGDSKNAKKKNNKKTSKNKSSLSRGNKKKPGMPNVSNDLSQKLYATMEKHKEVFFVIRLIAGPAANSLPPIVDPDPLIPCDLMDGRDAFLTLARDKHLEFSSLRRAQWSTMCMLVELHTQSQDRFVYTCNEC
Experiment: radioactive acetyltransferase activity-based IC50 assay
Assay type: biochemical
Summary of the method: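 Test compounds came from a DNA-encoded peptide macrocycle library affinity selection against p300 using a poly-His/Ni-NTA magnetic bead binding system. They were resynthesized off-DNA, without the DNA tag, and tested for p300 inhibition in a radioactive acetyltransferase activity assay to derive IC50.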

Work on `CC(C)C[C@H]1NC(=O)[C@@H](NC(=O)CCc2cccc([N+](=O)[O-])c2)Cc2ccc(cc2)SC[C@@H](C(N)=O)NC(=O)CC2(CCCCC2)CNC1=O` [Compound 33-C] yielded an IC50 of 5.2 µM.
